Measured values reported in ChEMBL document CHEMBL3627690, “Scaffold-Hopping and Structure-Based Discovery of Potent, Selective, And Brain Penetrant N-(1H-Pyrazol-3-yl)pyridin-2-amine Inhibitors of Dual Leucine Zipper Kinase (DLK, MAP3K12)” (J Med Chem, 2015).
pIC50: −log10 of the molar value. Calls of active or inactive are those of the source. The rule behind the calls is not given here.

Key:
Rattus norvegicus = test: Free clearance in […] rat at 0.4 or 1 mg/kg, iv and 1 or 5 mg/kg, po; assay type: ADME, organism-based; details: in vivo
Method in brief: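 Rat PK used iv dosing at 0.4 or 1 mg/kg in 60% PEG solution and po dosing at 1 or 5 mg/kg as an aqueous 1% methylcellulose suspension. Free clearance is CL/fu, where fu is the fraction unbound in plasma.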

[1] = Plasma clearance in […] rat at 0.4 or 1 mg/kg, iv and 1 or 5 mg/kg, po; assay type: ADME, organism-based
Method in brief: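 Rat PK: iv dosing at 0.4 or 1 mg/kg as a 60% PEG solution, po dosing at 1 or 5 mg/kg as an aqueous suspension with 1% methylcellulose.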

[2] = biological target: Hepatocyte growth factor receptor (Homo sapiens) (UniProt P08581); test: Inhibition of Met (unknown origin) at 1 uM by FRET method
Method in brief: (§1)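 Single-point screen at 1 uM against a panel of 58 representative kinases. Readout was labeled-peptide phosphorylation by FRET (Z′-LYTE), using the vendor's protocols.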

[3] = biological target: T1, Mitogen-activated protein kinase kinase kinase 9 (Homo sapiens, UniProt P80192); test: Inhibition of MLK1 (unknown origin) at 1 uM by FRET method; method in brief: as §1
[4] = biological target: T2, Mitogen-activated protein kinase kinase kinase 11 (Homo sapiens, UniProt Q16584); test: Inhibition of MLK3 (unknown origin) at 1 uM by FRET method; method in brief: as §1
[5] = biological target: Serine/threonine-protein kinase mTOR (Homo sapiens) (UniProt P42345); test: Inhibition of mTOR (unknown origin) at 1 uM by FRET method; method in brief: as §1
[6] = biological target: Serine/threonine-protein kinase Nek1 (Homo sapiens) (UniProt Q96PY6); test: Inhibition of NEK1 (unknown origin) at 1 uM by FRET method; method in brief: as §1
[7] = biological target: Mitogen-activated protein kinase 14 (Homo sapiens) (UniProt Q16539); test: Inhibition of p38alpha (unknown origin) at 1 uM by FRET method; method in brief: as §1
Chain of Mitogen-activated protein kinase 14 (Homo sapiens) (Q16539 whole entry): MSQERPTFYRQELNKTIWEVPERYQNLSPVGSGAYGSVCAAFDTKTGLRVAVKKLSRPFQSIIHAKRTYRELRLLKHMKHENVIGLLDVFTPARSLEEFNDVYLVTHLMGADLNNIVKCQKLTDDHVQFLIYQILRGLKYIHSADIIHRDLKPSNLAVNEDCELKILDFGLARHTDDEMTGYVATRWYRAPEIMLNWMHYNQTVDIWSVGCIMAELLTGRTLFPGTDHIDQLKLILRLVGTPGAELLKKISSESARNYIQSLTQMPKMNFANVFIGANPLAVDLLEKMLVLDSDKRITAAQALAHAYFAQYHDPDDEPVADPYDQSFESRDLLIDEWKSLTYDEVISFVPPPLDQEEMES

[8] = biological target: Serine/threonine-protein kinase PAK 4 (Homo sapiens) (UniProt O96013); test: Inhibition of PAK4 (unknown origin) at 1 uM by FRET method; method in brief: as §1
Chain of Serine/threonine-protein kinase PAK 4 (Homo sapiens) (O96013 whole entry, looked up, canonical isoform): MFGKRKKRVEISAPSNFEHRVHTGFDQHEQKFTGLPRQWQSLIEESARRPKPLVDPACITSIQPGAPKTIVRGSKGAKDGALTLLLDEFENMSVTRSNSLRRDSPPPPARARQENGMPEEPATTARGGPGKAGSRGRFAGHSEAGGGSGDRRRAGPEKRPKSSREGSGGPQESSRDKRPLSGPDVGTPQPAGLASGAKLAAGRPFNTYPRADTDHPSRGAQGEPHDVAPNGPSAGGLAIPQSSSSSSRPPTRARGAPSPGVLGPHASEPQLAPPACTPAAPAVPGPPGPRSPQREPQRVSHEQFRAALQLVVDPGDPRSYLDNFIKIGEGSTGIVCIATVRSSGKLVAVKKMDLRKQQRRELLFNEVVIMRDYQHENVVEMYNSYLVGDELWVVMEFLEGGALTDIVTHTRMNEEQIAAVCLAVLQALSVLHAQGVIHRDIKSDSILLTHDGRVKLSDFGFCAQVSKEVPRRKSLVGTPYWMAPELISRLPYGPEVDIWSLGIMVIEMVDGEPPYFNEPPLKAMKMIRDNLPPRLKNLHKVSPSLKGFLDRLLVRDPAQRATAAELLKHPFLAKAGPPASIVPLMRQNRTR

[9] = biological target: Phosphorylase b kinase gamma catalytic chain, liver/testis isoform (Homo sapiens) (UniProt P15735); test: Inhibition of PhKgamma2 (unknown origin) at 1 uM by FRET method; method in brief: as §1
[10] = biological target: cAMP-dependent protein kinase (PKA) (Homo sapiens) (UniProt P22694+P17612+P22612); test: Inhibition of PKA (unknown origin) at 1 uM by FRET method; assay type: protein assay; method in brief: as §1
[11] = biological target: Protein kinase C beta type (Homo sapiens) (UniProt P05771); test: Inhibition of PKCbeta1 (unknown origin) at 1 uM by FRET method; method in brief: as §1
Chain of Protein kinase C beta type (Homo sapiens) (P05771 2-671 limits assumed): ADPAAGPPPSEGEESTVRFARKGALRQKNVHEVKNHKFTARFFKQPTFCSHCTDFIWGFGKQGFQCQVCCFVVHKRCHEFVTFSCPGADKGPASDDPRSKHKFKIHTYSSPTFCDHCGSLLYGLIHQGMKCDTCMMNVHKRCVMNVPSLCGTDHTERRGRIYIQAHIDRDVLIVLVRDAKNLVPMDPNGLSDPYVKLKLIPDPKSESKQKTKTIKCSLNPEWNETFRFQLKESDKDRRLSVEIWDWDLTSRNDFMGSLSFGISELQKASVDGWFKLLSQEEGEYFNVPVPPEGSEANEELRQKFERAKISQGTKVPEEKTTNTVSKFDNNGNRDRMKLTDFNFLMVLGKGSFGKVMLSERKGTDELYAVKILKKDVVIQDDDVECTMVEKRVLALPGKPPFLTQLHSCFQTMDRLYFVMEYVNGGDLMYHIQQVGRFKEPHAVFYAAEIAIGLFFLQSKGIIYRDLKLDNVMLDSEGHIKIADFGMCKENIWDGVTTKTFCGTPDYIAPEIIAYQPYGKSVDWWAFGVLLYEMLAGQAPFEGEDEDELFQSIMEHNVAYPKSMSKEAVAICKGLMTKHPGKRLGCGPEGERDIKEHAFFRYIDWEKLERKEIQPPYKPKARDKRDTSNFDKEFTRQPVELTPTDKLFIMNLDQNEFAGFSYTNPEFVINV

TAK1/TAB1 (Homo sapiens) = TAK1/TAB1 (Homo sapiens) (UniProt Q15750+O43318); test: Inhibition of TAK1-TAB1 (unknown origin) at 1 uM by FRET method; assay type: protein-complex assay; method in brief: as §1
[12] = biological target: Tyrosine-protein kinase ABL1 (Homo sapiens) (UniProt P00519); test: Inhibition of Abl (unknown origin) at 1 uM by FRET method
Method in brief: (§2)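 SelectScreen panel of 58 kinases, each tested at a single 1 µM compound concentration. Read-out was Z′-LYTE FRET of labeled peptide phosphorylation, run by the vendor's protocols, reported as percent inhibition.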

[13] = biological target: Casein kinase I isoform gamma-2 (Homo sapiens) (UniProt P78368); test: Inhibition of CK1gamma2 (unknown origin) at 1 uM by FRET method; method in brief: as §2
[14] = biological target: Epidermal growth factor receptor (Homo sapiens) (UniProt P00533); test: Inhibition of EGFR (unknown origin) at 1 uM by FRET method; method in brief: as §2
Chain of Epidermal growth factor receptor (Homo sapiens) (P00533 whole entry): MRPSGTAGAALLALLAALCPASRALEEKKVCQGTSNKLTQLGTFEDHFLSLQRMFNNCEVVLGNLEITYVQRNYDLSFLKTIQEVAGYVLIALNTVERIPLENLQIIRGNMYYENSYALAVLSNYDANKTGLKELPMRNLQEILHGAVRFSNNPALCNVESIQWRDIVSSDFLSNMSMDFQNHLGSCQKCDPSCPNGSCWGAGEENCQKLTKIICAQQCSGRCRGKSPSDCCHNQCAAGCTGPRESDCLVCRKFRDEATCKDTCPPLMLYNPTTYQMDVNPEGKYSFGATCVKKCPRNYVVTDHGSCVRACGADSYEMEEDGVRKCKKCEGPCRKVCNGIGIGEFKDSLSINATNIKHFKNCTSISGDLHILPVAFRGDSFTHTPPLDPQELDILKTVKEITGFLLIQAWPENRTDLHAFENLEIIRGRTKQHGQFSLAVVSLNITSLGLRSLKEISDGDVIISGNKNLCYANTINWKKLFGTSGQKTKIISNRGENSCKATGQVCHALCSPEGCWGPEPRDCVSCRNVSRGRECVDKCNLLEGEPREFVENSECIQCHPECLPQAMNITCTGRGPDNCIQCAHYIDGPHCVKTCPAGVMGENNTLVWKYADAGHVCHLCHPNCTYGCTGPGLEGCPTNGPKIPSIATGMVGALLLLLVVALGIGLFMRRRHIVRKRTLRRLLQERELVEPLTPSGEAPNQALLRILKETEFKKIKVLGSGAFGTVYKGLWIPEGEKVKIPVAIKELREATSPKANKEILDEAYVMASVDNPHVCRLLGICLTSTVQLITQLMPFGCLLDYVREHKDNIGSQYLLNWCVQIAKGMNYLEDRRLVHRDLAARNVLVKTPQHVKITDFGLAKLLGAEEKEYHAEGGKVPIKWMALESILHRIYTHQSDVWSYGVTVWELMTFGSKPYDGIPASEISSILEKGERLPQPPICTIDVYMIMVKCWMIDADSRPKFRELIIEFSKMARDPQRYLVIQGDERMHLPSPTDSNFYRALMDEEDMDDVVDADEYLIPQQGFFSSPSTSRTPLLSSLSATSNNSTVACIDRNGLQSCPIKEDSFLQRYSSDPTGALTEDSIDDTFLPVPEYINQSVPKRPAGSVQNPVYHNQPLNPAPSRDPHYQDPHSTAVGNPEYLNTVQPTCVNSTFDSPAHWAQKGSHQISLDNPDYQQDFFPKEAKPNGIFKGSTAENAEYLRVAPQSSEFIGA

[15] = biological target: T3, Glycogen synthase kinase-3 beta (Homo sapiens, UniProt P49841); test: Inhibition of GSK3beta (unknown origin) at 1 uM by FRET method; method in brief: as §2
[16] = biological target: Vascular endothelial growth factor receptor 2 (Homo sapiens) (UniProt P35968); test: Inhibition of KDR (unknown origin) at 1 uM by FRET method; method in brief: as §2
[17] = biological target: T4, Mast/stem cell growth factor receptor Kit (Homo sapiens, UniProt P10721); test: Inhibition of Kit (unknown origin) at 1 uM by FRET method; method in brief: as §2
T4 sequence (P10721 whole entry): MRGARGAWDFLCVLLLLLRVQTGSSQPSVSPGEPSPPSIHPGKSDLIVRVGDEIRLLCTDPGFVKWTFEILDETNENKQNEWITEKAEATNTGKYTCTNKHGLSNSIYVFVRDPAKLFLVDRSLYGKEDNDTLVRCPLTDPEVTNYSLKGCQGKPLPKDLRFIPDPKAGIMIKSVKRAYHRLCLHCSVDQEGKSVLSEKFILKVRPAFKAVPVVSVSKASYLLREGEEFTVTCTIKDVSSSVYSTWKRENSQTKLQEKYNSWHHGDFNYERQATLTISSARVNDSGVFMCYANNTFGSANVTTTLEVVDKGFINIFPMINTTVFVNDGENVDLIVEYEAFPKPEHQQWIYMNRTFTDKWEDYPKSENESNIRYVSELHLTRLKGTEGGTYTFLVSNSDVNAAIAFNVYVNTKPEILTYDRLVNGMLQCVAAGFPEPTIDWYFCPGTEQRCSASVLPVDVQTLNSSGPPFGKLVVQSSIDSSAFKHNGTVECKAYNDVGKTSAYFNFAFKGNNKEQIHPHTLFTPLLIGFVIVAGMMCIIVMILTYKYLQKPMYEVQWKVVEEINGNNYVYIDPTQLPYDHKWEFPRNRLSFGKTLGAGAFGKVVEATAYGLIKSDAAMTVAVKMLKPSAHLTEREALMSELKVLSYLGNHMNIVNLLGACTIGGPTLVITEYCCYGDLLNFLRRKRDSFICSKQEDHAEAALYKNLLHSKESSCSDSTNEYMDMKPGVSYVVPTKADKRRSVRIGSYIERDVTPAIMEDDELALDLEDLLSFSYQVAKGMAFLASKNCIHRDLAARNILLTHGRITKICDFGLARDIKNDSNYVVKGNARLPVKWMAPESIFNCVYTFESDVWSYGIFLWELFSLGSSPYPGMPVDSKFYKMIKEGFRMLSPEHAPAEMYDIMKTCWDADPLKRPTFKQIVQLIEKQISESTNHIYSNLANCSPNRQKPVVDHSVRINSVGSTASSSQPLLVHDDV

[18] = biological target: Tyrosine-protein kinase Lck (Homo sapiens) (UniProt P06239); test: Inhibition of Lck (unknown origin) at 1 uM by FRET method; method in brief: as §2
[19] = biological target: Mitogen-activated protein kinase kinase kinase kinase 4 (Homo sapiens) (UniProt O95819); test: Inhibition of MAP4K4 (unknown origin) at 1 uM by FRET method; method in brief: as §2
[20] = biological target: Receptor-type tyrosine-protein kinase FLT3 (Homo sapiens, UniProt P36888); test: Inhibition of Flt3 (unknown origin) by FRET method
[21] = biological target: T3, Glycogen synthase kinase-3 beta; test: Inhibition of GSK3beta (unknown origin) by FRET method
[22] = biological target: T4, Mast/stem cell growth factor receptor Kit; test: Inhibition of Kit (unknown origin) by FRET method
[23] = biological target: High affinity nerve growth factor receptor (Homo sapiens, UniProt P04629); test: Inhibition of TrkA (unknown origin) by FRET method
Chain of High affinity nerve growth factor receptor (P04629 whole entry): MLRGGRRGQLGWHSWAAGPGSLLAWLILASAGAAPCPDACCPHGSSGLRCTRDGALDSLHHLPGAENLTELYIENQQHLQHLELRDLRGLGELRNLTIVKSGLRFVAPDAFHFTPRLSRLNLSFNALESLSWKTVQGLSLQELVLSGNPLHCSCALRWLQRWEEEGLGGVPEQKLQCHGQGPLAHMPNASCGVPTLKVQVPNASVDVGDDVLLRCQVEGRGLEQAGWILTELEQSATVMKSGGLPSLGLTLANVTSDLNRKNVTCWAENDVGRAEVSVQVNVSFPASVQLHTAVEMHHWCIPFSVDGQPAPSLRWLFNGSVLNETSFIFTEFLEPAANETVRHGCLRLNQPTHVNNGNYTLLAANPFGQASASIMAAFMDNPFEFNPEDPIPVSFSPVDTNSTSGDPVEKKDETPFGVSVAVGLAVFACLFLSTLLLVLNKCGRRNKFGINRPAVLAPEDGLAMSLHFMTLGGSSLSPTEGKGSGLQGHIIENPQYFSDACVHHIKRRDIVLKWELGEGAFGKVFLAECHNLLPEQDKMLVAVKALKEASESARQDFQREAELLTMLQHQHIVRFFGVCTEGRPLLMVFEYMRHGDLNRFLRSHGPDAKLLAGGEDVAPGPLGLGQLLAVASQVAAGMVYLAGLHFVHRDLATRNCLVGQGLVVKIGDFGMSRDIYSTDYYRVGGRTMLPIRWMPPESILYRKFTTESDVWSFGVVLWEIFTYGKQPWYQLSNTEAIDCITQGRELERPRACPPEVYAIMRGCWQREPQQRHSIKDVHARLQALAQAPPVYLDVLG
Method in brief: (§3)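 Biochemical IC50 determination from a 10-point dose-response in an enzymatic Z′-LYTE assay. Labeled-peptide phosphorylation was read by FRET under the vendor's protocols.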

[24] = biological target: Mitogen-activated protein kinase 9 (Homo sapiens, UniProt P45984); test: Inhibition of JNK2 (unknown origin) by FRET method
Chain of Mitogen-activated protein kinase 9 (P45984 whole entry): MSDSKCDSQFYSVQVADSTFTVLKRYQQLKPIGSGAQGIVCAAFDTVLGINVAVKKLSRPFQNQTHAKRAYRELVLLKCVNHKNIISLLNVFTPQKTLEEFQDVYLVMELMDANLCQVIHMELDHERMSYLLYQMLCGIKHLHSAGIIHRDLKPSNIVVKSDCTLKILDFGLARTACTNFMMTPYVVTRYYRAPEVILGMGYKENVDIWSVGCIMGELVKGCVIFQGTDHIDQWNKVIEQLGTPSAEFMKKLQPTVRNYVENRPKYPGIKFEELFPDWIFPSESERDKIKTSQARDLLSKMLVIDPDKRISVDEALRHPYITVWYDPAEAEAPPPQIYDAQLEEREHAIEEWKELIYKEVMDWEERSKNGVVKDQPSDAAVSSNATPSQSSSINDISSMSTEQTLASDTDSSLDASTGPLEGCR
Method in brief: (§4)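 JNK1, JNK2 and JNK3 IC50 values came from a 10-point dose–response enzymatic assay.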

[25] = biological target: Mitogen-activated protein kinase 10 (Homo sapiens, UniProt P53779); test: Inhibition of JNK3 (unknown origin) by FRET method; method in brief: as §4
[26] = biological target: T1, Mitogen-activated protein kinase kinase kinase 9; test: Inhibition of MLK1 (unknown origin) by FRET method; method in brief: as §3
[27] = biological target: T2, Mitogen-activated protein kinase kinase kinase 11; test: Inhibition of MLK3 (unknown origin) by FRET method; method in brief: as §3
[28] = Tmax in mouse at 50 mg/kg, po; assay type: ADME, organism-based; details: in vivo
Method in brief: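 Mice were dosed orally at 50 mg/kg as a methylcellulose suspension. Exposure was sampled over 0–6 h, and free brain concentration was determined at 6 h.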

Mus musculus [29] = test: Unbound fraction in brain in mouse at 50 mg/kg, po at 6 hr; assay type: ADME, organism-based; details: in vivo
Mus musculus [30] = test: Reduction of p-c-Jun level in retina of optic nerve crush injury mouse model at 75 mg/kg, po administered 30 mins prior to nerve crush injury measured at 6 hrs by MSD ELISA; assay type: functional, organism-based
Method in brief: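 C57/Bl6 mice were dosed orally with a methylcellulose suspension or vehicle 30 min before optic nerve crush. Retinal p-c-Jun was measured 6 h after injury by MSD ELISA. Values are expressed relative to uncrushed vehicle controls as mean ± SEM with individual animals.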

[31] = biological target: BDNF/NT-3 growth factors receptor (Homo sapiens, UniProt Q16620); details: 1 uM
HEK293 = test: Effect on total JNK protein level in HEK293 cells transfected with Flag DLK (unknown origin) at 0.1 to 10 uM incubated for 5 hrs by Western blot analysis; details: human, hek293, 5 h

- CL free (Rattus norvegicus): 327 mL/min/kg
- clearance [1]: 34 mL/min/kg
- inhibition [2]: 23.4%
- inhibition [3]: 4.4%
- inhibition [4]: 1.4%
- inhibition [5]: 9.2%
- inhibition [6]: 3.1%
- inhibition [7]: 14.6%
- inhibition [8]: 48%
- inhibition [9]: -1.9%
- inhibition [10]: 4%
- inhibition [11]: 15.9%
- inhibition (TAK1/TAB1 (Homo sapiens)): 13.6%
- inhibition [12]: 8.4%
- inhibition [13]: 1.8%
- inhibition [14]: 2.1%
- inhibition [15]: 58.6%
- inhibition [16]: 5.2%
- inhibition [17]: 56%
- inhibition [18]: 37.5%
- inhibition [19]: 12.1%
- pIC50 [20]: 6.49
- pIC50 [21]: 6.17
- pIC50 [22]: 6.27
- pIC50 [23]: 6.33
- pIC50 [24]: 5.30
- pIC50 [25]: 5.68
- pIC50 [26]: < 5.00
- pIC50 [27]: < 5.00
- Tmax [28]: 15 min
- Drug uptake(free) (Mus musculus [29]): 0.05 µM
- inhibition [31]: 50.5%
SMILES: N#Cc1ccnc(Nc2cc(C3CCN(C4COC4)CC3)n(C3CCCC3)n2)c1
- Activity (Mus musculus [30]): Active
- Activity (HEK293): Non-toxic
